An excerpt weighted towards active compounds, which were near 2.1% of everything screened.
MLLE-PAM2 inh = inhibitors of PABP1 MLLE–PAM2 peptide binding, primary screen, biochemical, fluorescence polarization, FITC-PAM2, GST-MLLE | Polyadenylate-binding protein 1 (Homo sapiens), P11940 | inhibition, % at 20 µM | 0.36% of 360,000 active; in the data active means inhibition above about 35%, passing the limit was not always enough;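 further: plate controls were DMSO wells with GST-MLLE for no effect and wells lacking GST-MLLE protein for full effect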
PABP FP inh = PABP poly(A) RNA binding inhibitors, primary screen, biochemical, fluorescence polarization, uHTS; 1% of 290,000 active; Polyadenylate-binding protein 1 (Homo sapiens), P11940; inhibition, % at 35 µM;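 further: calls also rest on retests at 20 µM and on dose response follow-up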
EBNA-1 inhibitor = EBNA-1 DNA-binding inhibitors, primary screen, biochemical, fluorescence polarization; inhibition, % at 14.8 µM; 0.34% of 300,000 active; AID 1950, 2009; in the data active means inhibition above about 28%
HCV NS3 hel inh = inhibitors of HCV NS3 helicase, primary screen, biochemical, Cy5 molecular beacon fluorescence. Hepatitis C virus NS3 helicase. AID 1800, 2009. inhibition, % at 10.9 µM. 0.56% of 290,000 active. NS3 helicase DNA unwinding;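 active means inhibition above the mean of all tested compounds plus 3 SD, set per campaign, cut at about 35% in these data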;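 further: 0% = DMSO wells and 100% = thioflavine S control wells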
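assay system = NS3 helicase fragment of HCV | buffer or medium = MOPS pH 6.5, MgCl2, DTT, Tween20, BSA | timing = 60 min unwinding reaction at 25 °C after ATP addition | signal = Cy5 beacon fluorescence read at start and 1 h | read-out basis = % inhibition of unwinding | control set = low DMSO, high thioflavine S at 110 µM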
ZTA DNA inh = blocks Epstein-Barr virus ZTA, an EBNA-1 counter-screen; P03206; ZTA-DNA binding, fluorescence polarization; inhibition, % at 11 µM; 0.15% of 320,000 active; AID 2234; in the data active means inhibition above about 33%
Target sequence (P03206 whole entry, looked up): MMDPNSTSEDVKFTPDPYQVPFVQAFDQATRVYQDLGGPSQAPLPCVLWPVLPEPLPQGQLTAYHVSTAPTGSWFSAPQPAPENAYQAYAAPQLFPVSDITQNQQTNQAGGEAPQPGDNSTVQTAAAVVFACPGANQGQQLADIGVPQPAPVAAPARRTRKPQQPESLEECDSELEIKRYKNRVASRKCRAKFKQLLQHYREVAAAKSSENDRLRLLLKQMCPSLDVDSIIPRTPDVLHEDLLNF
eIF4H FP inh = human eIF4H binding inhibitors, primary screen, translation initiation inhibitor project, biochemical, uHTS, fluorescence polarization. eIF4H fluorescence polarization binding assay. 0.94% of 290,000 active. inhibition, % at 35 µM;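 further: calls also rest on retests at 20 µM and on dose response follow-up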
NS3 helicase cf = HCV NS3 helicase inhibitors, retest, confirmation, biochemical, Cy5 molecular beacon fluorescence, triplicate. shares compounds with HCV NS3 hel inh. NS3 helicase DNA unwinding. inhibition, % at 10.9 µM. 31% of 1,600 active. AID 1943, 2009;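 active means inhibition above the mean of all tested compounds plus 3 SD, cutoff set per campaign, cut at about 36% in these data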
DNA FID counter = compounds displacing fluorescent DNA intercalator, artefact control for HCV NS3 helicase inhibitor project, biochemical, FID fluorescence, triplicate; shares compounds with HCV NS3 hel inh; DNA fluorescent intercalator displacement; inhibition, % at 7.9 µM; 4% of 1,600 active; in the data active means inhibition above about 37%;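 further: 0% = vehicle and 100% = reference compound; higher means more displacement of ethidium bromide from the DNA hairpin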
* marks the source's active call; other numbers are inactive results. Unless noted, how the calls were made is not given here.

Screening Cc1nnc(SCC2=C(C(=O)O)N3C(=O)C(NC(=O)C(C)n4nc(C(F)(F)F)cc4C)C3SC2)s1 (configuration not stated) returned MLLE-PAM2 inh 24, PABP FP inh 4, EBNA-1 inhibitor -6, HCV NS3 hel inh 40*, ZTA DNA inh -1, eIF4H FP inh 22, NS3 helicase cf 30 and DNA FID counter -22.
For Cc1ccc(NC(=O)COC(=O)/C=C/c2ccc(Br)o2)cc1S(=O)(=O)N(C)C the results were MLLE-PAM2 inh -3, PABP FP inh 5, EBNA-1 inhibitor -2, HCV NS3 hel inh 5, ZTA DNA inh 2 and eIF4H FP inh -1.
For CC(=O)Nc1ccc(S(=O)(=O)NNC(=O)COc2ccc(Cl)cc2Cl)cc1 the results were MLLE-PAM2 inh 6, PABP FP inh 9, EBNA-1 inhibitor -5, HCV NS3 hel inh 37*, ZTA DNA inh -8, eIF4H FP inh -2, NS3 helicase cf 11 and DNA FID counter 4.
Cc1cc(C)cc(-n2c(N)c(C(=O)Nc3c(C)n(C)n(-c4ccccc4)c3=O)c3nc4ccccc4nc32)c1 was read as MLLE-PAM2 inh 10, PABP FP inh -8, EBNA-1 inhibitor 2, HCV NS3 hel inh 13, ZTA DNA inh 3 and eIF4H FP inh 5.
Nc1cc(OCC(F)(F)F)cc([N+](=O)[O-])c1 was read as MLLE-PAM2 inh -4, PABP FP inh -6, EBNA-1 inhibitor 0, HCV NS3 hel inh -4, ZTA DNA inh 7 and eIF4H FP inh 8.
For NS(=O)(=O)c1ccc(NC(=S)NC(=O)c2ccco2)cc1 the results were MLLE-PAM2 inh 24, PABP FP inh -7, EBNA-1 inhibitor -2, HCV NS3 hel inh -4, ZTA DNA inh 0 and eIF4H FP inh -1.
`CCOc1ccc(-n2c(SCc3cc(=O)oc4cc(C)ccc34)nnc2-c2cccnc2)cc1` gave MLLE-PAM2 inh -44, PABP FP inh 3, EBNA-1 inhibitor -13, HCV NS3 hel inh -4, ZTA DNA inh 4 and eIF4H FP inh -2.
O=S(=O)(c1cccs1)N1CN(Cc2ccc(F)cc2)c2nc3ccccc3nc21 was read as MLLE-PAM2 inh 2, PABP FP inh 11, EBNA-1 inhibitor -8, HCV NS3 hel inh 50*, ZTA DNA inh 4, eIF4H FP inh 6, NS3 helicase cf -20 and DNA FID counter -2.
O=C(CC1Sc2ncnn2C1=O)Nc1ccc(Cl)cc1 (configuration not stated) was read as PABP FP inh -20, EBNA-1 inhibitor 6, HCV NS3 hel inh 13, ZTA DNA inh -3 and eIF4H FP inh -1.
For CC1=NN(C(=O)c2ccc(C)cc2)C(O)(C(F)(F)OC(F)(F)F)C1 (configuration not stated) the results were MLLE-PAM2 inh -1, PABP FP inh -4, EBNA-1 inhibitor 8, HCV NS3 hel inh -7, ZTA DNA inh -11 and eIF4H FP inh 0.
CCCNC(=O)COC(=O)/C=C/c1ccc2c(c1)OCO2 was read as MLLE-PAM2 inh 8, PABP FP inh 0, EBNA-1 inhibitor 19, HCV NS3 hel inh -11, ZTA DNA inh 7 and eIF4H FP inh 4.
CC1=C(C(=O)OCc2ccccc2)C(c2cccnc2)n2nnnc2N1 (configuration not stated) was read as MLLE-PAM2 inh -4, PABP FP inh 0, EBNA-1 inhibitor -1, HCV NS3 hel inh -4, ZTA DNA inh -8 and eIF4H FP inh -17.
Cc1ccc(/C(O)=C2/C(=O)C(=O)N(c3ccccn3)C2c2ccc([N+](=O)[O-])cc2)cc1 (configuration not stated) was read as MLLE-PAM2 inh -5, PABP FP inh 9, EBNA-1 inhibitor 11, HCV NS3 hel inh 36*, ZTA DNA inh 3, eIF4H FP inh -10, NS3 helicase cf 28 and DNA FID counter -21.
COc1ccccc1CC(=O)O/N=C(\N)Cc1cccc2ccccc12 was read as MLLE-PAM2 inh -6, PABP FP inh 12, EBNA-1 inhibitor 11, HCV NS3 hel inh -6, ZTA DNA inh 7 and eIF4H FP inh 28.
For C=CCSc1ncccc1C(=O)NCCc1ccc(Cl)cc1 the results were MLLE-PAM2 inh -1, PABP FP inh 6, EBNA-1 inhibitor -10, HCV NS3 hel inh 2, ZTA DNA inh -12 and eIF4H FP inh 0.
Screening CCn1c(CNC(=O)c2cccc(C)c2)nnc1SCC(=O)NC1CCCCC1C (configuration not stated) returned MLLE-PAM2 inh -3, PABP FP inh -4, EBNA-1 inhibitor -5, HCV NS3 hel inh 65*, ZTA DNA inh -17, eIF4H FP inh -10, NS3 helicase cf -5 and DNA FID counter -27.
`CC(=O)NC1(c2cccc(F)c2)CCN(C(=O)Nc2ccc(C#N)cc2)CC1` gave MLLE-PAM2 inh 1, PABP FP inh -2, EBNA-1 inhibitor 7, HCV NS3 hel inh 12, ZTA DNA inh 15 and eIF4H FP inh -2.
`N=C1S/C(=C\c2ccco2)C(=O)N1c1ccc2c(c1)OCO2` gave MLLE-PAM2 inh -11, PABP FP inh 40*, EBNA-1 inhibitor 2, HCV NS3 hel inh 40*, ZTA DNA inh 3, eIF4H FP inh 91, NS3 helicase cf -20 and DNA FID counter 2.
`N#C/C(=C\c1ccc(OC(=O)c2ccc(Br)s2)cc1)c1nc2ccccc2[nH]1` gave MLLE-PAM2 inh 4, PABP FP inh 4, EBNA-1 inhibitor -3, HCV NS3 hel inh -3, ZTA DNA inh -7 and eIF4H FP inh 27.
For COc1ccc(/C=C2\SC(=S)N(CC(=O)N(C)C3CCS(=O)(=O)C3)C2=O)cc1 (configuration not stated) the results were MLLE-PAM2 inh 1, PABP FP inh 2, EBNA-1 inhibitor -9, HCV NS3 hel inh 8, ZTA DNA inh -14 and eIF4H FP inh -17.
Cn1nc(-c2ccccc2)c(C(O)c2ccc(Cl)cc2)c1Cl (configuration not stated) was read as MLLE-PAM2 inh 0, PABP FP inh -1, EBNA-1 inhibitor 3, HCV NS3 hel inh -8, ZTA DNA inh -3 and eIF4H FP inh 1.
O=C(Nc1cccc(NC(=O)c2ccccc2Cl)c1)c1ccc(F)cc1 was read as MLLE-PAM2 inh -13, PABP FP inh 3, EBNA-1 inhibitor 3, HCV NS3 hel inh -3, ZTA DNA inh -8 and eIF4H FP inh -5.
For CCOc1ccc(/C=N/NC(=O)c2cc(-c3ccco3)nc3ccccc23)cc1 the results were MLLE-PAM2 inh 5, PABP FP inh 7, EBNA-1 inhibitor 2, HCV NS3 hel inh 34, ZTA DNA inh 5 and eIF4H FP inh 59.
O=C1NC(=Nc2ccccc2)S/C1=C\c1ccccc1 was read as MLLE-PAM2 inh -23, PABP FP inh -8, EBNA-1 inhibitor 3, HCV NS3 hel inh 40*, ZTA DNA inh 9, eIF4H FP inh -4, NS3 helicase cf 5 and DNA FID counter 14.
`O=[N+]([O-])c1c(Nc2cccc(O)c2)cc(Cl)c2nonc12` gave MLLE-PAM2 inh 33, PABP FP inh 2, EBNA-1 inhibitor -2, HCV NS3 hel inh -30, ZTA DNA inh 10 and eIF4H FP inh -5.

Screening data (PubChem)
